Data from ChEMBL document CHEMBL3351600, “Sulfur, selenium and tellurium pseudopeptides: synthesis and biological evaluation” (Bioorg Med Chem, 2014).

Legend:
CCRF-CEM = assay: Growth inhibition of human CCRF-CEM cells after 48 hrs; format: functional; conditions: for CC50: read-out: pLC50 (the source's name) (converted); for TGI: read-out: pTGI (converted)
Method in brief: (§1)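 NCI-60 human tumour cell line panel screen run at the US National Cancer Institute under its standard cytotoxicity protocol. It covers leukaemia, NSCLC, colon, CNS, melanoma, ovarian, renal, prostate and breast lines. An initial single-dose test was followed by five-dose testing with 48 h compound exposure.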

SW-620 = assay: Growth inhibition of human SW620 cells after 48 hrs; format: functional; conditions: SW-620, 48 h; for CC50: read-out: pLC50 (the source's name) (converted); for TGI: read-out: pTGI (converted)
Method in brief: (§2)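 Run by the NCI 58-cell-line screen under its standard cytotoxicity protocol. Compounds were first tested at a single dose, then at five doses. Cells were exposed to compound for 48 h.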

Micrococcus luteus = assay: Antimicrobial activity against Micrococcus luteus assessed as inhibition at 20 ug/6 mm disk after 1 to 2 days by agar diffusion assay; format: functional
Method in brief: (§3)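 Standard agar diffusion: 6-mm paper disks loaded with 20 µg of compound were placed on inoculated plates. Inhibition-zone diameter (mm) was read after 1 and 2 days of growth.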

Mycolicibacterium phlei = assay: Antimicrobial activity against Mycobacterium phlei assessed as inhibition at 20 ug/6 mm disk after 1 to 2 days by agar diffusion assay; format: functional; method in brief: as §3
[1] = Growth inhibition of human HCT15 cells after 48 hrs; format: functional; conditions: HCT-15, 48 h; for CC50: read-out: pLC50 (the source's name) (converted); for TGI: read-out: pTGI (converted); method in brief: as §1
SK-MEL-2 = assay: Growth inhibition of human SK-MEL-2 cells after 48 hrs; format: functional; conditions: SK-MEL-2, 48 h; for CC50: read-out: pLC50 (the source's name) (converted); for TGI: read-out: pTGI (converted); method in brief: as §1
[2] = Growth inhibition of human OVCAR5 cells after 48 hrs; format: functional; conditions: OVCAR-5, 48 h; for TGI: read-out: pTGI (converted); method in brief: as §1
Aspergillus niger = assay: Antimicrobial activity against Aspergillus niger assessed as inhibition at 20 ug/6 mm disk after 1 to 2 days by agar diffusion assay; format: functional; method in brief: as §3
A549 = assay: Growth inhibition of human A549/ATCC cells after 48 hrs; format: functional; conditions: A549, 48 h; for CC50: read-out: pLC50 (the source's name) (converted); for TGI: read-out: pTGI (converted); method in brief: as §1
MCF7 [3] = assay: Cell cycle arrest in human MCF7 cells assessed as accumulation at S phase […] by propidium iodide staining-based flow cytometric analysis; format: functional
MCF7 [4] = assay: Cell cycle arrest in human MCF7 cells assessed as accumulation at G2/M phase after 30 mins by propidium iodide staining-based flow cytometric analysis; format: functional
Method in brief: (§4)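 MCF-7 cells (10^6) were treated with compounds for 24 h alongside a methanol vehicle control. They were fixed in cold 70% methanol at 4 °C for one day, washed in PBS and permeabilised with 0.1% saponin in PBS. They were then stained with propidium iodide plus RNase (1 mg/ml) for 30 min, and DNA-content distribution was read by FACScan flow cytometry.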

MCF7 [5] = assay: Cell cycle arrest in human MCF7 cells assessed as accumulation at G0/G1 phase after 30 mins by propidium iodide staining-based flow cytometric analysis; format: functional; method in brief: as §4
A-431 = assay: Reduction in ROS in human A431 cells assessed as decrease in hydrogen peroxide level at 0.1 to 10 ng/ml after 1 hr by DCHFA assay; format: functional, cell-based
Method in brief: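 A-431 cells were seeded at 10^5 per well and exposed to a range of compound concentrations for 1 h. They were then loaded with DCHFA probe for 30 min in the dark. Fluorescence was read immediately at ex/em 485/528 nm and expressed as arbitrary units per 10^5 cells.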

SR = assay: Growth inhibition of human SR cells after 48 hrs; format: functional; conditions: for TGI: read-out: pTGI (converted); method in brief: as §2

CC1=C(SCCC(=O)OCC(=O)NCCC[Te]c2ccccc2)C(=O)c2ccccc2C1=O
GI50 (CCRF-CEM): 2.4 µM | CC50 (CCRF-CEM): > 100 µM | TGI (CCRF-CEM): 18.6 µM | GI50 (SW-620): 3.98 µM | CC50 (SW-620): 60.3 µM | TGI (SW-620): 17 µM | diameter of the inhibition zone (DIZ) (Micrococcus luteus): 11 mm | diameter of the inhibition zone (DIZ) (Mycolicibacterium phlei): 16 mm | GI50 [1]: 2.57 µM | CC50 [1]: 77.6 µM | TGI [1]: 12 µM | Retention_time: 0.928 min | GI50 (SK-MEL-2): 2.09 µM | CC50 (SK-MEL-2): 12.9 µM | TGI (SK-MEL-2): 4.79 µM | GI50 [2]: 2.75 µM | LC50 [2]: 38 µM | TGI [2]: 8.51 µM | diameter of the inhibition zone (DIZ) (Aspergillus niger): 19 mm | GI50 (A549): 1.29 µM | CC50 (A549): > 100 µM | TGI (A549): 3.63 µM

COc1ccc(N(CC(=O)NCCC[Te]c2ccccc2)C(=O)CCSC2=C(C)C(=O)c3ccccc3C2=O)cc1
GI50 (CCRF-CEM): 0.417 µM | CC50 (CCRF-CEM): > 100 µM | TGI (CCRF-CEM): 2.51 µM | GI50 (SW-620): 1.95 µM | CC50 (SW-620): 45.7 µM | TGI (SW-620): 5.62 µM | Activity (MCF7 [3]): 5.55% | diameter of the inhibition zone (DIZ) (Micrococcus luteus): 8 mm | diameter of the inhibition zone (DIZ) (Mycolicibacterium phlei): 15 mm | GI50 [1]: 0.447 µM | CC50 [1]: 24.5 µM | TGI [1]: 2.34 µM | Activity (MCF7 [4]): 5.84% | Retention_time: 0.938 min | GI50 (SK-MEL-2): 2.29 µM | CC50 (SK-MEL-2): 14.8 µM | TGI (SK-MEL-2): 5.01 µM | Activity (MCF7 [5]): 88.62% | GI50 [2]: 0.631 µM | LC50 [2]: 6.46 µM | TGI [2]: 2.24 µM | diameter of the inhibition zone (DIZ) (Aspergillus niger): 0 mm | GI50 (A549): 0.257 µM | CC50 (A549): 3.47 µM | TGI (A549): 0.724 µM

COc1ccc(N(CC(=O)NCCC[Te]c2ccccc2)C(=O)c2ccccc2)cc1
GI50 (SW-620): 3.89 µM | CC50 (SW-620): 56.2 µM | TGI (SW-620): 14.5 µM | Activity (MCF7 [3]): 6.19% | diameter of the inhibition zone (DIZ) (Micrococcus luteus): 13 mm | diameter of the inhibition zone (DIZ) (Mycolicibacterium phlei): 17 mm | GI50 [1]: 2.95 µM | CC50 [1]: > 100 µM | TGI [1]: 15.1 µM | Activity (MCF7 [4]): 8.8% | Activity (A-431): Dose-dependent effect | GI50 (SR): 2.82 µM | LC50 (SR): > 100 µM | TGI (SR): 10 µM | Retention_time: 0.89 min | GI50 (SK-MEL-2): 4.17 µM | CC50 (SK-MEL-2): > 100 µM | TGI (SK-MEL-2): 15.1 µM | Activity (MCF7 [5]): 85.01% | GI50 [2]: 3.8 µM | LC50 [2]: 52.5 µM | TGI [2]: 11.5 µM | diameter of the inhibition zone (DIZ) (Aspergillus niger): 10 mm | GI50 (A549): 0.38 µM | CC50 (A549): 17.8 µM | TGI (A549): 2.14 µM

COc1ccc(N(CC(=O)NCCC[Te]c2ccccc2)C(=O)CNC(=O)OC(C)(C)C)cc1
GI50 (SW-620): 3.47 µM | CC50 (SW-620): > 100 µM | TGI (SW-620): 14.5 µM | diameter of the inhibition zone (DIZ) (Micrococcus luteus): 7 mm | diameter of the inhibition zone (DIZ) (Mycolicibacterium phlei): 12 mm | GI50 [1]: 3.16 µM | CC50 [1]: 93.3 µM | TGI [1]: 10.5 µM | Activity (A-431): Dose-dependent effect | GI50 (SR): 1.66 µM | LC50 (SR): > 100 µM | TGI (SR): 7.76 µM | Retention_time: 1.548 min | GI50 (SK-MEL-2): 3.02 µM | CC50 (SK-MEL-2): > 100 µM | TGI (SK-MEL-2): 6.76 µM | GI50 [2]: 3.02 µM | LC50 [2]: 38.9 µM | TGI [2]: 7.41 µM | diameter of the inhibition zone (DIZ) (Aspergillus niger): 0 mm | GI50 (A549): 0.525 µM | CC50 (A549): 6.76 µM | TGI (A549): 2.19 µM
